Measurements published in ChEMBL document CHEMBL4622996, “Discovery of Vixotrigine: A Novel Use-Dependent Sodium Channel Blocker for the Treatment of Trigeminal Neuralgia” (ACS Med Chem Lett, 2020).
Active and inactive are the calls of the source. The calls are words filed in the database; no cut-off is given here.

Experiments:
[1] = biological target: T1, Sodium channel protein type 3 subunit alpha (Homo sapiens, UniProt Q9NY46); test: Inhibition of Nav1.3 (unknown origin) expressed in HEK293 cells assessed as inhibition of sodium current incubated for 3 to 3.5 mins by electrophysiology assay; format: cell-based
Method in brief: (§1)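 HEK293 cells stably expressing NaV1.3, grown in DMEM-F12 with 10% FBS at 37 °C, dissociated at 50–70% confluency; IonWorksHT planar patch clamp at 21–23 °C, amphotericin perforated access; intracellular K-gluconate 100, KCl 40, MgCl2 3.2, EGTA 3, HEPES 5 mM, pH 7.3.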
Target sequence in this assay (Q9NY46 whole entry): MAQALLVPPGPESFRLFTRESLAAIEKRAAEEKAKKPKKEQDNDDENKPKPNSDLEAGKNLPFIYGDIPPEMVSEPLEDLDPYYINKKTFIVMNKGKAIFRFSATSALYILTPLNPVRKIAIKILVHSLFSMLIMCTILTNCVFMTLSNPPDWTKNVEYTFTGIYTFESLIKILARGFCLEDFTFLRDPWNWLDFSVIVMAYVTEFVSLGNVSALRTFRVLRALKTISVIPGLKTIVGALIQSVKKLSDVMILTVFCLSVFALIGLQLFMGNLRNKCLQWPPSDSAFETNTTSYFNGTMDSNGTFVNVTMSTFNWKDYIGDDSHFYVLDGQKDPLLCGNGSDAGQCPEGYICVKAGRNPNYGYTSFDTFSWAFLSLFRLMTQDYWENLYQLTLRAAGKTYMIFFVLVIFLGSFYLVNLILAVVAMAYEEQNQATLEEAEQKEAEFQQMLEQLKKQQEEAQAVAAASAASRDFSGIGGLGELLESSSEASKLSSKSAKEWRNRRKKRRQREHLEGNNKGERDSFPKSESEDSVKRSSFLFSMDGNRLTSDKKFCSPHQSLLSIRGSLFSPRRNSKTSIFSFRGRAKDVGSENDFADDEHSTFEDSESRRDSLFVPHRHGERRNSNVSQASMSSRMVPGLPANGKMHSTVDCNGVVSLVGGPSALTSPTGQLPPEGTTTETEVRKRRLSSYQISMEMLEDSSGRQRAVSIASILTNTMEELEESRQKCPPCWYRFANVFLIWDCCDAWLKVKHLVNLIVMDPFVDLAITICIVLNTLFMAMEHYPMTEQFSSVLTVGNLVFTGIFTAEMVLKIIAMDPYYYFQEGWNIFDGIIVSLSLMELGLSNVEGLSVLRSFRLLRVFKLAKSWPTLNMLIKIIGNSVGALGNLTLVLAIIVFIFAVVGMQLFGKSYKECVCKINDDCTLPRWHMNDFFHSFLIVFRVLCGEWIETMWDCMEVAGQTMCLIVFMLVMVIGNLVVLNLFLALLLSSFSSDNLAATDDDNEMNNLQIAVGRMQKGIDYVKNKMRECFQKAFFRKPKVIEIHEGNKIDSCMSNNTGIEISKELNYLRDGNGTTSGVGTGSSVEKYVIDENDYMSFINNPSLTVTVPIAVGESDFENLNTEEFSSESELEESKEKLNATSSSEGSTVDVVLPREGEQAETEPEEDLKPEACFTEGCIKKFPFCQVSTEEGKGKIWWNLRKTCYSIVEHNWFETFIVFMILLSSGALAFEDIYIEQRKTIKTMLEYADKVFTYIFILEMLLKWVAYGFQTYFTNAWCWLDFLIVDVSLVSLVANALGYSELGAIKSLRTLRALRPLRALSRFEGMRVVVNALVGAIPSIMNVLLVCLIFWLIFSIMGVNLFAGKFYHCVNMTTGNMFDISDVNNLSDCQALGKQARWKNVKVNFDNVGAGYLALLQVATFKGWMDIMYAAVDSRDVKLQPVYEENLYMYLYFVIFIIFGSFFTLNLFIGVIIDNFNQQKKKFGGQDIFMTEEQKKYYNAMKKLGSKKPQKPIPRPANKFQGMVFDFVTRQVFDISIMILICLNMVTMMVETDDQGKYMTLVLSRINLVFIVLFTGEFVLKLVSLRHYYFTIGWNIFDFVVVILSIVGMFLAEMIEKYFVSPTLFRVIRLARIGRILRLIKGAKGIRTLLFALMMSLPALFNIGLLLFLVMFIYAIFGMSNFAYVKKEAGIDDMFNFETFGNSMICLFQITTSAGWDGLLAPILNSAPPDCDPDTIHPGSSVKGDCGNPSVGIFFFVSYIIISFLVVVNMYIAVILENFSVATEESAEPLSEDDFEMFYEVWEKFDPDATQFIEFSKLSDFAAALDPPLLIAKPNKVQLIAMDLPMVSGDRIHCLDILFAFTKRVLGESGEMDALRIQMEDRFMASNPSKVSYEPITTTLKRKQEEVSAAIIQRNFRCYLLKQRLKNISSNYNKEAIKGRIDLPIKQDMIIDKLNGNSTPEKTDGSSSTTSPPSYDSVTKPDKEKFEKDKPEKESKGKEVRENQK

[2] = Oral bioavailability in rat at 3 mg/kg; format: ADME, organism-based; settings: in vivo
[3] = biological target: T1, Sodium channel protein type 3 subunit alpha; test: Inhibition of Nav1.3 (unknown origin) expressed in HEK293 cells assessed as 15% inhibition of sodium current incubated for 3 to 3.5 mins by electrophysiology assay; format: cell-based; method in brief: as §1
Target sequence in this assay (Q9NY46 whole entry, looked up): as the sequence (Q9NY46 whole entry) above

[4] = Ratio of drug level in brain to blood in rat; format: ADME, tissue-based; settings: read-out: Kbb
[5] = biological target: Voltage-gated inwardly rectifying potassium channel KCNH2 (Homo sapiens, UniProt Q12809); test: Inhibition of human ERG; settings: for inhibition (INH): human
[6] = Total blood clearance in rat blood at 0.5 mg/kg, iv; format: ADME, organism-based
Homo sapiens = species: Homo sapiens; test: Selectivity ratio of UD15 to IC50 of Nav1.3 (unknown origin) expressed in HEK293 cells; format: cell-based
Rattus norvegicus = test: Antinociceptive activity in rat model of chronic constriction injury-induced neuropathic pain assessed as inhibition of CCI-induced mechanical allodynia at 30 mg/kg, po BID administered 22 days post surgery and measured on day 1, 6 and 8; format: functional, organism-based
Method in brief: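 Chronic constriction injury model of neuropathic pain. Dosed orally twice daily as the positive-control arm of a study that also tested 0.5 and 5 mg/kg oral BID groups. Dosing started during day 22. Mechanical allodynia was measured on dosing days 1, 6 and 8.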

[7] = Fraction unbound in rat plasma; format: ADME, cell-free
[8] = Fraction unbound in rat brain; format: ADME, tissue-based
[9] = Fraction unbound in rat blood; format: ADME, tissue-based

Chain of Voltage-gated inwardly rectifying potassium channel KCNH2 (Q12809 whole entry): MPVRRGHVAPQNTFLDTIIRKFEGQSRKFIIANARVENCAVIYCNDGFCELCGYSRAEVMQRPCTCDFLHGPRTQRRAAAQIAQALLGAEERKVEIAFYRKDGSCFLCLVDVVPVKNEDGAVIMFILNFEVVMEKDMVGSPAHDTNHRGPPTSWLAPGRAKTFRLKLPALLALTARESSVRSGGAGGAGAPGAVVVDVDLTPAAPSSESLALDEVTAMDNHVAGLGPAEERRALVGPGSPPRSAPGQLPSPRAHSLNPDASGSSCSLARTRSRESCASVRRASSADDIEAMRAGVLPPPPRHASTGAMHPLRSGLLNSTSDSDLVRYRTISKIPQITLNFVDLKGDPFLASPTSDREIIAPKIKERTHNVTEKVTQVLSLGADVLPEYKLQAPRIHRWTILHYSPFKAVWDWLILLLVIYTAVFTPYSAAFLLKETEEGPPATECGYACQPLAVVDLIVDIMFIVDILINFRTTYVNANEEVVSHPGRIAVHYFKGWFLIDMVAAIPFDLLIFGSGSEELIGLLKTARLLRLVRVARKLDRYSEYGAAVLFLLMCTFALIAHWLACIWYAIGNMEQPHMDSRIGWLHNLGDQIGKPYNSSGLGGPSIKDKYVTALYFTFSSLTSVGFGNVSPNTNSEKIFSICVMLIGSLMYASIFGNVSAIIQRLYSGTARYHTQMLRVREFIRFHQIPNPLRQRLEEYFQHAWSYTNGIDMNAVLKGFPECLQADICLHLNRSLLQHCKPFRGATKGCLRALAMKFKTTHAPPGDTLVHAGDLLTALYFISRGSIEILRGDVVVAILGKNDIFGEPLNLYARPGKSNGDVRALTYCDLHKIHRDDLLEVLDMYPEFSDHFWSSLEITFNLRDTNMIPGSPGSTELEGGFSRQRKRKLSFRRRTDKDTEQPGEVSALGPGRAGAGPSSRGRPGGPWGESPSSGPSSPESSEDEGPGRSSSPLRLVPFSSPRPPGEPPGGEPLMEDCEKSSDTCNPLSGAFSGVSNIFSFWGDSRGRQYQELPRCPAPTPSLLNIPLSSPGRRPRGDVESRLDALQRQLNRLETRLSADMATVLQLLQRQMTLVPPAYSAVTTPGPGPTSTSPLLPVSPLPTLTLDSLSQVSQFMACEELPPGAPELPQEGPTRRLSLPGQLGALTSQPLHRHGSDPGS

| SMILES | IC50 [1] [µM] | log(activity) [3] | IC50 [5] [µM] | Selectivity ratio (Homo sapiens) | further results |
| --- | --- | --- | --- | --- | --- |
| NC(=O)CN1CCOc2cc(OCc3ccccc3)ccc2C1 | > 79.4 |  |  |  |  |
| NC(=O)[C@@H]1CC[C@H](c2ccc(OCc3ccc(F)cc3)cc2)N1 | > 63.1 | -5 | 7.94 |  | bioavailability [2]: 31%; Kp [4]: 3.5; clearance [6]: 91 mL/min/kg |
| C[C@@H](C(N)=O)N1CCCC1c1ccc(OCc2ccccc2F)cc1 (single isomer, unassigned; isomer 2) [listing 1 of 2 here] |  | -5.9 |  | 29 |  |
| NCC1(CC(=O)O)CCCCC1 |  |  |  |  | Activity (Rattus norvegicus): Active |
| NC(=O)[C@@H]1CCC[C@H](c2ccc(OCc3cccc(F)c3)cc2)N1 (stereo in doubt) | 39.8 | -5.4 | 31.6 | 7 | fraction unbound [7]: 0.04; fraction unbound [8]: 0.01 |
| NC(=O)[C@@H]1CSc2cc(OCc3ccccc3F)ccc2CN1 | > 100 | -4.7 |  |  |  |
| CNC(=O)[C@@H]1CC[C@H](c2ccc(OCc3ccccc3F)cc2)N1 | > 63.1 | -5.3 | 25.1 |  | fraction unbound [8]: 0.015 |
| NC(=O)CNCc1ccc(OCc2ccccc2F)cc1 | 50.1 | -5.4 |  | 11 |  |
| NC(=O)CNC1CCc2cc(OCc3ccccc3F)ccc21 (configuration not stated) | 31.6 | -5.5 |  | 1.3 | inhibition (INH) [5]: Active |
| NC(=O)[C@@H]1CC[C@H](c2ccc(Oc3cccc(F)c3)cc2)N1 | 100 | -5.5 | 7.94 | 29 |  |
| C[C@H](NC1CCCc2cc(OCc3ccccc3F)ccc21)C(N)=O (some centres not stated) | 63.1 | -5.6 |  | 24 | inhibition (INH) [5]: Active |
| NC(=O)[C@H]1CC[C@H](c2ccc(OCc3ccccc3F)cc2)N1 | > 79.4 | -5.4 | 6.31 |  |  |
| NC(=O)[C@@H]1CC[C@@H](c2ccc(OCc3ccccc3F)cc2)N1 | 100 | -5.5 | 5.01 |  |  |
| C[C@@H](Oc1ccc([C@H]2CC[C@@H](C(N)=O)N2)cc1)c1ccccc1 | 31.6 | -5.5 | 3.98 | 9 |  |
| NC(=O)[C@H]1CC[C@@H](c2ccc(OCc3ccccc3F)cc2)N1 | 63.1 | -5.4 | 10 |  |  |
| NC(=O)[C@@H]1CC[C@H](c2ccc(OCc3ccccc3)cc2)N1 | > 63.1 | -5.6 | 7.94 | 37 |  |
| NC(=O)CN1Cc2ccc(OCc3ccccc3F)cc2C1 | > 100 |  |  |  |  |
| C[C@@H](C(N)=O)N1CCc2cc(OCc3ccccc3F)ccc2C1 | > 79.4 |  |  |  |  |
| NC(=O)[C@@H]1CC[C@H](c2ccc(OCc3ccccc3F)cc2F)N1 | > 100 | -5.6 | 12.6 | 42 | fraction unbound [8]: 0.009 |
| NC(=O)[C@@H]1CC[C@H](c2ccc(OCc3ccccc3F)cn2)N1 | 63.1 | -4.8 | 15.8 | 6 |  |
| N#Cc1ccccc1COc1ccc([C@H]2CC[C@@H](C(N)=O)N2)cc1 | > 63.1 | -5.3 | 15.8 |  | bioavailability [2]: 39%; fraction unbound [7]: 0.12; Kp [4]: 0.8; fraction unbound [8]: 0.063; clearance [6]: 37 mL/min/kg |
| C[C@@H](C(N)=O)N1CCCC1c1ccc(OCc2ccccc2F)cc1 (some centres not stated) [listing 1 of 2 here] |  | -5.5 |  | 14 |  |

| SMILES | IC50 [1] [µM] | log(activity) [3] | IC50 [5] [µM] | Selectivity ratio (Homo sapiens) | further results |
| --- | --- | --- | --- | --- | --- |
| N#Cc1ccc(COc2ccc([C@H]3CC[C@@H](C(N)=O)N3)cc2)cc1 | > 63.1 | -5 | 7.94 |  |  |
| NC(=O)[C@H]1CCC[C@@H](c2ccc(OCc3cccc(F)c3)cc2)N1 (stereo in doubt) | 39.8 | -5.4 | 3.16 | 11 |  |
| N#Cc1cc([C@H]2CC[C@@H](C(N)=O)N2)ccc1OCc1ccccc1F | > 50.1 | -4.8 |  |  |  |
| CN1[C@@H](c2ccc(OCc3ccccc3F)cc2)CC[C@H]1C(N)=O | > 100 | -4.4 | 50.1 | 2 |  |
| NC(=O)CN1CCCc2cc(OCc3ccccc3F)ccc2C1 | > 79.4 |  |  |  |  |
| CC(C(N)=O)N1CCOc2cc(OCc3ccccc3F)ccc2C1 (configuration not stated) | > 63.1 | -4.6 |  |  |  |
| NC(=O)[C@@H]1CC[C@H](c2ccc(OCc3cccc(F)c3)cc2)N1 | > 100 | -5.5 | 3.16 |  | fraction unbound [7]: 0.033; fraction unbound [8]: 0.01 |
| N#Cc1cccc(COc2ccc([C@H]3CC[C@@H](C(N)=O)N3)cc2)c1 | > 63.1 | -5.2 |  |  |  |
| N#Cc1ccccc1Oc1ccc([C@H]2CC[C@@H](C(N)=O)N2)cc1 | > 100 | -4.6 | 3.98 |  | fraction unbound [9]: 0.12; fraction unbound [8]: 0.076 |
| NC(=O)[C@@H]1CC[C@H](c2ccc(Oc3ccccc3)cc2)N1 | 100 | -5.4 | 12.6 | 31 | bioavailability [2]: 25%; Kp [4]: 4.8; clearance [6]: 40 mL/min/kg |
| O=C1CN(Cc2ccc(OCc3ccccc3F)cc2)CCN1 | > 79.4 |  |  |  |  |
| C[C@@H](C(N)=O)N1CCCC1c1ccc(OCc2ccccc2F)cc1 (some centres not stated) [listing 2 of 2 here] | 50.1 |  |  |  | inhibition (INH) [5]: Active |
| COc1cc([C@H]2CC[C@@H](C(N)=O)N2)ccc1OCc1ccccc1F | 63.1 | -5.2 | 3.98 | 10 | fraction unbound [8]: 0.033 |
| NC(=O)[C@@H]1CSC[C@H](c2ccc(OCc3cccc(F)c3)cc2)N1 (racemic) | > 89.1 | < -4.05 |  |  |  |
| C[C@H](NC1CCOc2cc(OCc3ccccc3F)ccc21)C(N)=O (some centres not stated) | > 79.4 |  |  |  |  |
| NC(=O)[C@@H]1CC[C@H](c2ccc(Oc3ccc(F)cc3)cc2)N1 | > 100 | -5.3 | 5.01 |  | fraction unbound [7]: 0.11; fraction unbound [8]: 0.016 |
| NC(=O)C1Cc2cc(OCc3ccccc3F)ccc2CN1 (configuration not stated) | 20 | -4.8 |  | 1.3 |  |
| NC(=O)C1CCC(c2ccc(OCc3ccccc3F)cc2)N1 (configuration not stated) | 63.1 to 100 | -5.4 |  |  |  |
| C[C@@H](C(N)=O)N1CCCC1c1ccc(OCc2ccccc2F)cc1 (single isomer, unassigned; isomer 2) [listing 2 of 2 here] | 39.8 |  |  |  |  |
| NC(=O)[C@@H]1CC[C@H](c2cccc(Oc3ccccc3)c2)N1 | > 100 | -4.7 | 63.1 |  |  |
| NC(=O)[C@@H]1CCCN1Cc1ccc(OCc2ccccc2F)cc1 | 79.4 | -5.8 |  | 64 | inhibition (INH) [5]: Active |
| O=C1NCCC1NCc1ccc(OCc2ccccc2F)cc1 (configuration not stated) | 126 | -4.8 |  | 8 |  |
